NOD2 RIPK2 PPI: NOD2-RIPK2 binding disruptors in cells, primary screen, fluorescence, CHO cells, BLA complementation. Receptor-interacting serine/threonine-protein kinase 2 (Homo sapiens), O43353. CCF4 ratio. inhibition, % at 4.98 µM. AID 624267, 2012. 360,000 tested, 0.38% active; in the data active = inhibition above about 21%;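 note: 0% = vehicle only and 100% = reference blocker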
MC4R antagonist: MC4R antagonists of cAMP signaling, primary screen, cell-based, TR-FRET, antagonist arm of biased-ligand search; MC4R-expressing cells, MTII-stimulated cAMP, LANCE TR-FRET; inhibition, % at 6.5 µM; 360,000 tested, 0.48% active;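 active = inhibition above its plate's cutoff, the mean of tested wells on that plate plus 3 SD, cut at about 29% in these data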;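 note: 0% = Melanotan II alone and 100% = Melanotan II plus saturating MCL0020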
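system = U2OS cells with stable human MC4R expression | also added = Melanotan II challenge after compound preincubation | dosing = one concentration, 6.5 µM nominal | incubation = compound 30 min, challenge 1 h, detection 1 h | measured by = TR-FRET with Eu-cAMP and labeled anti-cAMP, 671 nm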
MIN6 prolif: inducers of MIN6 beta-cell proliferation, primary screen, ATP luminescence, uHTS | MIN6 cells proliferation, ATPlite luminescence, 48 h; cells starved in 0.2% serum; 100% = growth in 10% serum | proliferation, % at 10 µM | 330,000 tested, 0.29% active;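 active = compounds whose signal lies at least 3.5 SD above the mean of all wells on their plate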;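 note: 0% = DMSO-treated cells in low-serum medium and 100% = 10% serum control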
TLR4 MyD88 comp: inhibitors of TLR4-MyD88 association in cells, primary screen, cell-based, HeLa CL3-4, BLA complementation, FRET ratio. Toll-like receptor 4 (Homo sapiens) + Myeloid differentiation primary response protein …. HeLa CL3-4 TLR4/MyD88 BLA complementation. inhibition, % at 8.4 µM. 200,000 tested, 0.18% active; in the data active = inhibition above about 25%;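 note: 0% = vehicle and 100% = reference inhibitor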
TLR9-MyD88 block: inhibitors of TLR9-MyD88 association in cells, primary screen, cell-based, CHO, BLA complementation, fluorescence; AID 504734, 2011; inhibition, % at 4.98 µM; CCF4 FRET ratio; Toll-like receptor 9 (Homo sapiens) + Myeloid differentiation primary response protein …; 340,000 tested, 0.21% active;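 active = inhibition above the mean over all tested compounds plus 3 SD, cut at about 21% in these data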;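 note: 0% = DMSO only wells and 100% = clavulanate BLA inhibitor control wells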
MC4R ag barr: MC4R agonists recruiting beta-arrestin, primary screen, cell-based, luminescence, agonist arm of biased-ligand search; U2OS MC4R beta-arrestin complementation; percent of melanotan II response, DMSO zero; activation, % at 8.9 µM; Melanocortin receptor 4 (Homo sapiens), P32245; 360,000 tested, 0.98% active;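 active = activation above a per-plate cutoff, the mean activation of sample wells on that plate plus 3 SD, cut at about 8% in these data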
TLR9-MyD88 conf: TLR9-MyD88 association inhibitors, retest, confirmation, cell-based, CHO, BLA complementation, fluorescence, triplicate; shares compounds with TLR9-MyD88 block; CCF4 FRET ratio; inhibition, % at 4.98 µM; 680 tested, 51% active;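 active = mean inhibition across three repeats above about 21% taken from the earlier screen, limit read from the data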;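 note: blue over green emission ratio reports constitutive TLR9 MyD88 association via BLA complementation; 0% = DMSO vehicle wells and 100% = clavulanate BLA inhibitor wells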
Target sequence (Q9NR96 whole entry, looked up): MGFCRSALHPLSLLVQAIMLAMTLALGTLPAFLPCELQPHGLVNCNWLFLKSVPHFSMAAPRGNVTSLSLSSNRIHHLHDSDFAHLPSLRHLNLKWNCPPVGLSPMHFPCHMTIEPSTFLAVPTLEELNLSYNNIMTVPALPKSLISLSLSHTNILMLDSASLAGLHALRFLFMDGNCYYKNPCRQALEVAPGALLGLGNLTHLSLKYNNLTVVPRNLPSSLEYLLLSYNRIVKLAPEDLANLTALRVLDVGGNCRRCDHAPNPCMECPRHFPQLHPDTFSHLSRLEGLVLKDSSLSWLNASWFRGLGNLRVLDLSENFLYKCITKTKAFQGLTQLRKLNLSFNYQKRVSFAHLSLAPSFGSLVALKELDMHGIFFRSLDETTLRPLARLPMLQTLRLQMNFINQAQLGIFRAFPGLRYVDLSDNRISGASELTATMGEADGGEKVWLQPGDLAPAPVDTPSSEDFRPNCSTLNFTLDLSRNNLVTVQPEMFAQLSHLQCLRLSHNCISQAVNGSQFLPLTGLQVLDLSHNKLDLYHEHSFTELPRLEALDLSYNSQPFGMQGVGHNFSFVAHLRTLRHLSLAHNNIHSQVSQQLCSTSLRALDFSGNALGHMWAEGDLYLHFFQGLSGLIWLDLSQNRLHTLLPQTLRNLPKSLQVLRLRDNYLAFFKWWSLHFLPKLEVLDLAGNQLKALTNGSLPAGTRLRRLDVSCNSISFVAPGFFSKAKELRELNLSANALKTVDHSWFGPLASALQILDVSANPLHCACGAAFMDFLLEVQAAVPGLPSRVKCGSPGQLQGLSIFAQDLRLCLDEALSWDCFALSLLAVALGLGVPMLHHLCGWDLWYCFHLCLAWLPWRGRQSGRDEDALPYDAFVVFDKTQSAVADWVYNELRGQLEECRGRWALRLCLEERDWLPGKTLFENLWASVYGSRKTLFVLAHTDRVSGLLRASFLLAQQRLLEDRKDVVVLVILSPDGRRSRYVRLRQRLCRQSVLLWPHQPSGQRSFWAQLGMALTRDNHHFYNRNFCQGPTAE
BLA counter-1: beta-lactamase reporter inhibitors in CHO cells, artefact control for TLR9-MyD88 binding inhibitor project, cell-based, fluorescence; shares compounds with TLR9-MyD88 block; CHO-BLA cells, CCF4 FRET ratio, BLA reporter; inhibition, % at 4.98 µM; 680 tested, 7% active;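 active = mean inhibition above a 50% cutoff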;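 note: counterscreen of TLR9-MyD88 hits on CMV-driven BLA in CHO-K1 cells; 0% = DMSO alone and 100% = clavulanate blocking BLA; higher means less blue over green ratio so more BLA blockade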
TLR9 CHO cytotox: CHO cell viability loss – luminescence, single concentration, cytotoxicity control for TLR9-MyD88 binding inhibitor project | shares compounds with TLR9-MyD88 block | TLR9-MyD88 CHO cells cytotoxicity | inhibition, % at 4.98 µM | 680 tested, 39% active | AID 588336, 2011; in the data active = inhibition above about 11%
U2OS cAMP counter: nonselective cAMP signaling inhibitors, parental cells, counter-screen for MC4R biased antagonist project, cell-based, TR-FRET, U2OS, forskolin, triplicate; shares compounds with MC4R antagonist; LANCE TR-FRET; inhibition, % at 6.5 µM; 1,600 tested, 26% active; AID 602193, 2012;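 active = mean inhibition over triplicates above the low-control well mean plus 3 SD, set per campaign, cut at about 13% in these data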;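 note: signal is single emission at 671 nm which falls as cellular cAMP rises; 0% = forskolin-stimulated wells and 100% = buffer without forskolin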
MC4R antag conf: MC4R cAMP antagonists, retest, confirmation, cell-based, TR-FRET | 1,600 tested, 27% active | inhibition, % at 6.5 µM | MC4R-expressing cells, MTII-stimulated cAMP | AID 602195, 2012 | shares compounds with MC4R antagonist; in the data active = inhibition above about 29%;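 note: 0% = agonist stimulated wells alone and 100% = agonist stimulated wells plus saturating reference antagonist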
NOD2 RIPK2 conf: NOD2-RIPK2 binding disruptors, retest, confirmation, fluorescence, CHO cells, BLA complementation, triplicate; shares compounds with NOD2 RIPK2 PPI; CCF4 FRET; inhibition, % at 4.98 µM; 1,200 tested, 70% active;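 active = mean inhibition across replicates above a set limit taken from the earlier primary screen, cut at about 21% in these data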;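 note: 0% = DMSO-only wells and the high end = clavulanate BLA-blocked wells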
BLA counter-2: NOD2-RIPK2 counterscreen BLA reporter activity. CHO BLA reporter, CCF4 FRET ratio. inhibition, % at 4.98 µM. 1,200 tested, 57% active. shares compounds with NOD2 RIPK2 PPI;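 active = mean inhibition above the low-control mean inhibition plus three low-control SD, cut at about 11% in these data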;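 note: 0% = DMSO only wells and 100% = clavulanate high control wells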
* marks the source's active call; other numbers are inactive results; x = no result given. An excerpt weighted towards active compounds, which were near 2.1% of everything screened.

SMILES	NOD2 RIPK2 PPI	MC4R antagonist	MIN6 prolif	TLR4 MyD88 comp	TLR9-MyD88 block	MC4R ag barr	U2OS cAMP counter	MC4R antag conf	others
O=C(NCc1cc(C(F)(F)F)ccc1Cl)c1cccc2c1C(=O)c1ccc(N3CCC(N4CCCCC4)CC3)cc1S2(=O)=O	61*	5	x	x	47*	3	x	x	TLR9-MyD88 conf=43*;BLA counter-1=52*;TLR9 CHO cytotox=24*;NOD2 RIPK2 conf=69*;BLA counter-2=68*
CC(=O)c1ccc(NC(=O)c2sc3nc(C)c(C)c(C)c3c2N)cc1	-4	1	1	x	-5	-2	x	x
COc1ccc2ccccc2c1/C=N/NC(=O)c1sc(N)c(C#N)c1C	22*	-11	x	-4	21*	10*	x	x	TLR9-MyD88 conf=8;BLA counter-1=0;TLR9 CHO cytotox=5;NOD2 RIPK2 conf=3;BLA counter-2=5
COC(=O)C[C@@H]1CC[C@H](NC(=O)c2ccc3c(c2)OCO3)[C@@H](CO)O1	-8	x	x	x	x	x	x	x
Cc1cnc(NC(=O)CSc2nnc(Cc3ccccc3)n2C)s1	-7	1	-2	2	-5	-1	x	x
CCc1ccc(NC(=O)c2c(C(=O)Nc3ccccc3)sc3nc(C)cc(=O)n23)cc1	-1	11	-1	1	-1	6	x	x
Nc1c(Cl)cc(-c2[nH]c3cc(C(=O)NCCO)ccc3c(=O)c2O)cc1Cl	28*	-26	1	x	21*	-1	x	x	TLR9-MyD88 conf=11;BLA counter-1=18;TLR9 CHO cytotox=5;NOD2 RIPK2 conf=35*;BLA counter-2=38*
CCCc1nnc(NC(=O)c2cn(CC)c3cc(N4CCN(C)CC4)c(F)cc3c2=O)s1	-12	-1	-4	x	x	0	x	x
CCCCC(=O)Nc1nnc(SCC(=O)NCC2CCCO2)s1 (centres undefined)	-12	-4	-3	x	5	-3	x	x
CCOC(=O)C1CCN(S(=O)(=O)c2c(Cl)ccc3nonc23)CC1	82*	-11	-7	x	43*	-7	x	x	TLR9-MyD88 conf=39*;BLA counter-1=19;TLR9 CHO cytotox=81*;NOD2 RIPK2 conf=78*;BLA counter-2=15*
CC1CCC/C(=N\NS(=O)(=O)c2ccccc2)C1 (centres undefined)	-11	37*	-3	x	0	2	-1	-1
CCCCc1cc(=O)oc2cc(C)cc(OCC(=O)NC(Cc3ccc(Cl)cc3)C(=O)O)c12 (centres undefined)	-3	9	-3	x	-5	-2	x	x
CCn1c(=O)c([N+](=O)[O-])c(NCCN(C)C)c2ccccc21	-7	8	-2	3	-2	-1	x	x
O=C(O)c1ccc(C(=O)C(=O)c2ccccc2)cc1	-13	-1	-3	x	-9	2	x	x
O=C(Cn1sc2ccccc2c1=O)Nc1ccc(Br)cc1	28*	4	x	x	31*	-2	x	x	TLR9-MyD88 conf=17;BLA counter-1=0;TLR9 CHO cytotox=81*;NOD2 RIPK2 conf=34*;BLA counter-2=6
CN(C)/C=C(\C(=O)c1ccc(F)cc1F)c1nnnn1-c1ccccc1	1	17	-2	7	4	-1	x	x
CCOc1ccc2nc(SCC(=O)c3ccc(C)s3)sc2c1	1	-1	0	-1	-6	2	x	x
CC(=O)N(C1=C(Cl)C(=O)c2ccccc2C1=O)C1CCCCC1	54*	10	-4	x	49*	-2	x	x	TLR9-MyD88 conf=78*;BLA counter-1=22;TLR9 CHO cytotox=100*;NOD2 RIPK2 conf=92*;BLA counter-2=34*
CCc1ccc(NC(=O)C2CCN(S(=O)(=O)c3ccc4c(c3)CC(C)N4C(C)=O)CC2)cc1 (centres undefined)	1	3	-6	x	-6	-1	x	x
COc1ccncc1-c1ccc(C2=CC(=O)CC(C)(C)C2=O)cc1	-9	4	x	x	-2	0	x	x
O=C1c2ccc([N+](=O)[O-])cc2C(=O)N1c1ccc(Cl)cn1	-7	-3	-3	10	-22	-1	x	x
Cc1ccc(-n2nc(-c3ccc(N)cc3)cc2N)cc1	-10	0	-2	-6	12	0	x	x
COc1ccc(-c2cc3ccc(O)cc3oc2=O)cc1OC	52*	-6	8	x	40*	-1	x	x	TLR9-MyD88 conf=28*;BLA counter-1=36;TLR9 CHO cytotox=2;NOD2 RIPK2 conf=56*;BLA counter-2=60*
C[C@@H]1CN(S(=O)C(C)(C)C)[C@@H](CCO)/C1=C\c1ccccc1 (some centres undefined)	1	7	x	x	-5	-3	x	x
COc1ccc(/C=C/C(=O)NC(=S)Nc2ccc(S(=O)(=O)Nc3ccc(OC)nn3)cc2)cc1	-5	20	-3	-4	27*	0	x	x	TLR9-MyD88 conf=-4;BLA counter-1=-1;TLR9 CHO cytotox=-1
CCC(C)Sc1ccc(-c2nc3cnccn3c2NC2CCCCC2)cc1 (centres undefined)	27*	5	-8	x	35*	0	x	x	TLR9-MyD88 conf=46*;BLA counter-1=48;TLR9 CHO cytotox=3;NOD2 RIPK2 conf=65*;BLA counter-2=72*
CCOc1ccc2cc(/C=C/C(=O)c3ccco3)c(Cl)nc2c1	27*	15	-5	36*	29*	-2	x	x	TLR9-MyD88 conf=8;BLA counter-1=4;TLR9 CHO cytotox=3;NOD2 RIPK2 conf=5;BLA counter-2=10
CN(C)c1ccc(/C=C/c2nc3ccccc3c(=O)n2-c2ccc(C(=O)O)cc2)cc1	34*	15	-4	x	40*	0	x	x	TLR9-MyD88 conf=25*;BLA counter-1=27;TLR9 CHO cytotox=1;NOD2 RIPK2 conf=60*;BLA counter-2=65*
CC(C)c1ccc(NC(=O)COC(=O)Cn2cnc3c2c(=O)n(C)c(=O)n3C)cc1	-4	8	x	x	2	-2	x	x
O=c1oc2c(O)cccc2cc1-c1nc2ccccc2[nH]1	58*	-10	-7	x	54*	3	x	x	TLR9-MyD88 conf=45*;BLA counter-1=54*;TLR9 CHO cytotox=9;NOD2 RIPK2 conf=73*;BLA counter-2=79*

From PubChem
